Compound activity from PubChem BioAssay.
Sampled rows, rich in hits. Any-hit rate of the full collection: about 2.3%.
TRPC4 act = activators of mouse TRPC4 channel. Q9QUQ5. HEK293 TRPC4beta/mu-opioid, Fluo4 calcium fluorescence; active compounds read high. B-score at 10 µM. 310,000 tested, 0.49% active. AID 2237;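 active = B-score above 5 SD of library B-scores, and initial fluorescence ratio not above library mean plus 5 SD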;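 also: positive B-score marks a calcium rise read as TRPC4 activation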
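Technique: kinetic Fluo4 calcium fluorescence; Test system: TRPC4beta and mu-opioid receptor HEK293 stable cells; Measure: B-scored integrated calcium fluorescence ratio; Benchmarks: low control buffer alone, high control maximal DAMGO; Schedule: 45 min room-temperature Fluo4 loading, 110 s read.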
TRPC6 act = activates the mouse TRPC6 cation channel | 310,000 tested, 0.13% active | Q61143 | HEK293-TRPC6 membrane potential dye fluorescence; active compounds read high | B-score at 10 µM;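 active = B-score of the integrated fluorescence ratio above library mean plus 3 SD, and starting fluorescence ratio within library mean plus 5 SD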;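 also: higher score means more depolarization so channel activation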
Target sequence (Q61143 whole entry, looked up): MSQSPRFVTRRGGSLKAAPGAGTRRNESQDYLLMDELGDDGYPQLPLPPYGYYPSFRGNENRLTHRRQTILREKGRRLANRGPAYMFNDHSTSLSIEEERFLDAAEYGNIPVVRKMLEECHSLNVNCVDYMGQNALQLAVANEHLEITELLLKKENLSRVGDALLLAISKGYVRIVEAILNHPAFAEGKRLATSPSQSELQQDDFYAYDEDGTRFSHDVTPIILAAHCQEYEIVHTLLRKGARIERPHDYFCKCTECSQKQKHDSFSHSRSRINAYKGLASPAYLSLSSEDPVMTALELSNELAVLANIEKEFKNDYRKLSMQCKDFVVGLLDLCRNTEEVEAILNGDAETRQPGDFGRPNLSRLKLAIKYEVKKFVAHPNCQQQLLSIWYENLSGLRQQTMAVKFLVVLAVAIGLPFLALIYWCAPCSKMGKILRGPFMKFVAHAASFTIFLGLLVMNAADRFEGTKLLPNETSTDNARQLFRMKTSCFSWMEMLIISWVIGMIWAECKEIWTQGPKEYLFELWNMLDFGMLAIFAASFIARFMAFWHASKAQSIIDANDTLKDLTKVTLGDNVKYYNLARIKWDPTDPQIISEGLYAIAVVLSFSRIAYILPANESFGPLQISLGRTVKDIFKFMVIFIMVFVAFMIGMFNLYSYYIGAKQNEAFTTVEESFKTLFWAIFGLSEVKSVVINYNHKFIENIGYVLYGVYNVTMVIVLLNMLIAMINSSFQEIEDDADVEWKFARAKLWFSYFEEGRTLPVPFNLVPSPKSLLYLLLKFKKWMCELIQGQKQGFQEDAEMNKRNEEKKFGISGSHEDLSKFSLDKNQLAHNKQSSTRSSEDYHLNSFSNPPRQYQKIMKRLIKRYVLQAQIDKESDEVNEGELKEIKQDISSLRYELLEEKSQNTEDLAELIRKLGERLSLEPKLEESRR
TRPC6 inh = mouse TRPC6 channel inhibition; Q61143; HEK293-TRPC6, membrane potential dye, ACh-evoked depolarization; active compounds read low; B-score at 10 µM; 310,000 tested, 1.1% active; AID 2553;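 active = B-score under library mean minus 3 SD, initial fluorescence not abnormally high, positive integrated signal ratio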;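 also: B-score derived from integrated fluorescence ratio over the kinetic read; more negative B-score means stronger inhibition of depolarization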
TRPC4 inh = TRPC4 (mouse) channel inhibition | B-score at 10 µM | 300,000 tested, 0.39% active | Q9QUQ5 | HEK293 TRPC4beta/mu-opioid, DAMGO-evoked Fluo4 calcium flux; active compounds read low;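 active = B-score over 3 SD under the library average, no early fluorescence shift, positive overall ratio signal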
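Assay system: HEK293 cells with stable TRPC4beta plus mu-opioid receptor expression. Dosing: single dose. Measured by: Fluo4 Ca2+ flux fluorescence. Also added: DAMGO in two steps, submaximal then maximal. Read-out: B score from integrated Fluo4 fluorescence ratio.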
TRPC4 potent = allosteric potentiators of mouse TRPC4 channel. Q9QUQ5. HEK293 TRPC4beta/mu-opioid, DAMGO EC20, Fluo-4 Ca2+ flux; active compounds read high. B-score at 10 µM. 310,000 tested, 0.42% active. AID 2227;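 active = B-score of calcium response area above 5 SD of library B-scores, with initial fluorescence ratio within 5 SD of library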;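 also: B-score of integrated fluorescence ratio over time as area under calcium response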
TRPC4 sel inh 2 = second check of whether TRPC6 inhibitors also affect mouse TRPC4. AID 2776. inhibition, % at 10 µM. shares compounds with TRPC6 inh. HEK293 TRPC4/MOR, membrane potential dye fluorescence; channel activated by saturating DAMGO dose. 920 tested, 42% active;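 active = compounds whose fluorescence signal differed from control wells by over 3 SD, either direction, in both duplicate plates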
TRPC4 spec = mouse TRPC4 off-target activity of TRPC6 inhibitors; shares compounds with TRPC6 inh; HEK293 TRPC4/mu-opioid, membrane potential fluorescence; activity change, negative = inhibition, % at 10 µM; 920 tested, 61% active; AID 2777;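 active = rise or fall in signal beyond 3 SD of buffer-only wells in both replicate plates, either sign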;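 also: integrated kinetic ratio of fluorescence range over baseline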
HEK293 MPD ctr 2-1 = parental HEK293 nonspecific activity of TRPC6 inhibitors, second screen. shares compounds with TRPC6 inh. parental HEK293 membrane potential dye fluorescence; maximal acetylcholine challenge after compound addition. signal change vs control, % at 10 µM. 920 tested, 31% active;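 active = membrane potential signal moving either way by over 3 SD of the maximum-effect control, in both duplicate plates, meaning non-specific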
HEK293 MPD ctr-1 = parental HEK293 nonspecific activity of TRPC6 inhibitors | shares compounds with TRPC6 inh | parental HEK293 membrane potential dye fluorescence | membrane potential signal change, % at 10 µM | 920 tested, 60% active;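 active = membrane potential signal shifting up or down by more than 3 SD of buffer-only wells, on both duplicate plates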
HEK293 MPD ctr-2 = parental HEK293 nonspecific activity of TRPC6 modulators | membrane potential dye fluorescence | shares compounds with TRPC6 inh | AID 488924 | membrane potential signal change, % at 10 µM | 2,400 tested, 51% active;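 active = membrane potential signal moves up or down beyond 5 SD from buffer-only wells, on both duplicate plates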
HEK293 MPD ctr 2-2 = parental HEK293 nonspecific activity of TRPC6 modulators, second screen | inhibition, % at 10 µM | 2,400 tested, 14% active | shares compounds with TRPC6 inh | membrane potential dye fluorescence; after compound, maximal acetylcholine stimulation;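 active = membrane potential signal drops by more than 5 SD from the mean control signal, in both duplicate plates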;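 also: plate controls were acetylcholine ECmax control wells for no effect and buffer only wells for full effect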
TRPC4/MOR mod = selectivity of TRPC6 modulators against mouse TRPC4. shares compounds with TRPC6 inh. percent change from control (negative = decrease, positive = increase), % at 10 µM. 2,400 tested, 69% active. HEK293 TRPC4/mu-opioid, membrane potential fluorescence;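 active = membrane potential signal moved up or down beyond 5 SD of buffer control wells, in both duplicate plates, actives on both sides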;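 also: plate controls were assay buffer wells for no effect and DAMGO maximal-effect wells for full effect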
TRPC4 ctr inh 2 = second check of whether TRPC6 modulators also affect mouse TRPC4; shares compounds with TRPC6 inh; HEK293 TRPC4/mu-opioid, membrane potential dye fluorescence; stimulated with maximal-effect DAMGO; inhibition, % at 10 µM; 2,400 tested, 55% active; AID 488928;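 active = drop in membrane potential signal beyond 5 SD of the control wells in both duplicate plates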;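 also: TRPC4 counter screen for TRPC6 hits run under conditions tuned for TRPC6 not TRPC4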
TRPC6 block conf = confirmation of mouse TRPC6 inhibitors | shares compounds with TRPC6 inh | HEK293-TRPC6, membrane potential dye, ACh-evoked depolarization | inhibition, % at 10 µM | 3,300 tested, 43% active;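 active = fluorescence ratio falls more than 5 SD below the full-stimulation control mean, in both duplicate runs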;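 also: integrated fluorescence ratio of peak minus minimum over baseline after agonist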
TRPC6 act conf = mouse TRPC6 activator confirmation. activation, % at 10 µM. shares compounds with TRPC6 inh. 2,800 tested, 11% active. HEK293-TRPC6 membrane potential dye fluorescence, FDSS. AID 488961;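 active = ratio signal rise beyond 5 SD above unstimulated control wells' mean, seen in both duplicate runs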;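 also: plate controls were buffer EC0 wells for no effect and acetylcholine ECmax response for full effect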
Active calls of the source: *.

Results for Cc1ccc(S(=O)(=O)NNC(=O)C2CCN(Cc3ccccc3)CC2)cc1 ?
TRPC4 act: inactive; TRPC6 act: inactive; TRPC6 inh: -15*; TRPC4 inh: inactive; TRPC4 potent: inactive; TRPC4 sel inh 2: inactive; TRPC4 spec: inactive; HEK293 MPD ctr 2-1: -14%*; HEK293 MPD ctr-1: 0.1%*; TRPC6 block conf: 84%*; TRPC6 act conf: inactive

What do the screens show for `Nc1nonc1C(=O)N/N=C/c1cc2c(cc1Br)OCO2`?
TRPC4 act: inactive; TRPC6 act: inactive; TRPC6 inh: inactive; TRPC4 inh: inactive; TRPC4 potent: inactive

How did COc1ccc(-c2cc(C(=O)Nc3cc(C)on3)c3ccccc3n2)c(OC)c1 do in these assays?
TRPC4 act: inactive; TRPC6 act: inactive; TRPC6 inh: inactive; TRPC4 inh: inactive; TRPC4 potent: inactive

How did CN1CCN(Cc2nc3ccccc3c(=O)n2CC#N)CC1 do in these assays?
TRPC4 act: inactive; TRPC6 act: inactive; TRPC6 inh: -6.9*; TRPC4 inh: inactive; TRPC4 potent: inactive; TRPC4 sel inh 2: inactive; TRPC4 spec: inactive; HEK293 MPD ctr 2-1: inactive; HEK293 MPD ctr-1: inactive; TRPC6 block conf: inactive; TRPC6 act conf: inactive

What do the screens show for `CC[n+]1c(/C=C/c2ccc(OC(C)=O)c(OC)c2)ccc2ccccc21`?
TRPC4 act: inactive; TRPC6 act: inactive; TRPC6 inh: -7.6*; TRPC4 inh: inactive; TRPC4 potent: inactive; HEK293 MPD ctr-2: -264%*; HEK293 MPD ctr 2-2: 124%*; TRPC4/MOR mod: -45%*; TRPC4 ctr inh 2: 70%*; TRPC6 block conf: 77%*; TRPC6 act conf: inactive

What do the screens show for `O=c1oc2ccccc2c2c1ncn2CCN1CCOCC1`?
TRPC4 act: inactive; TRPC6 act: inactive; TRPC6 inh: inactive; TRPC4 inh: inactive; TRPC4 potent: inactive

How did COc1ccc(-c2csc(N(CCCN(C)C)C(=O)c3ccccc3F)n2)cc1 do in these assays?
TRPC4 act: inactive; TRPC6 act: inactive; TRPC6 inh: -6.5*; TRPC4 inh: inactive; TRPC4 potent: inactive; HEK293 MPD ctr-2: inactive; HEK293 MPD ctr 2-2: inactive; TRPC4/MOR mod: inactive; TRPC4 ctr inh 2: 85%*; TRPC6 block conf: 51%*; TRPC6 act conf: inactive

How did CCOC(=O)C1(CCCc2ccccc2)CCN(C(=O)C(C)n2cncn2)CC1 (stereo not given) do in these assays?
TRPC4 act: inactive; TRPC6 act: inactive; TRPC6 inh: inactive; TRPC4 inh: inactive; TRPC4 potent: inactive
